From ChEMBL document CHEMBL1125107, “Cephalosporin 3'-quinolone esters with a dual mode of action” (J Med Chem, 1990) come the findings set out here.

Converted amounts (≈) assume the structure as drawn. Bounds are passed on as bounds.

Series [1] deals with Pseudomonas aeruginosa. The series can be described thus: In vitro antibacterial activity was determined against Pseudomonas aeruginosa 18S/H ( Class Id beta-lactamase overproducer). It is filed as functional. The method in brief: (§1)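 Broth MIC determination: serial 2-fold dilutions in Mueller-Hinton broth by standard methodology; the lowest concentration inhibiting growth is reported as the MIC, in nmol/mL.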

The test system of another series is Enterococcus faecalis. Nature of the series: In vitro antibacterial activity was determined against Enterococcus faecalis ATCC 29212. The format is functional. The method in brief:
(§2)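 MIC by serial 2-fold dilution in Mueller-Hinton broth; results given as minimum inhibitory concentrations (nmol/mL).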

Series [2] in a line: Evaluated for its stability in Mueller-Hinton broth at 37 degrees Celsius as determined by HPLC analysis. The conditions noted are these: pH 6.5.
The subject of series [3] is Escherichia coli. Nature of the series: In vitro antibacterial activity was determined against Escherichia coli UB 1005. It is filed as functional. The method in brief:
as §2

Series [4] can be described thus: Evaluated for its stability in human plasma pH 6.5 at 37 degrees Celsius as determined by HPLC analysis. It is filed as ADME.
The subject of series [5] is Enterobacter cloacae. Nature of the series: In vitro antibacterial activity was determined against Enterobacter cloacae P99 (Class Ia beta-lactamase overproducer). The format is functional. The method in brief:
as §2

For series [6], the system named is Escherichia coli. Nature of the series: In vitro antibacterial activity was determined against Escherichia coli TEM-1 (TEM-1 (class IIIa) beta-lactamase producer). It is filed as functional. The method in brief:
as §2

The nature of series [7]: Half life period in rat after (i.v.) administration of a dose of 20 mg/kg. The format is ADME, organism-based. Set-up: dose 20 mg/kg, route intravenous. As to conditions: in vivo, iv. The method in brief:
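Rats given 20 mg/kg iv; plasma half-life determined.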

Series [8] concerns Proteus vulgaris. The series can be described thus: In vitro antibacterial activity was determined against Proteus vulgaris 1028 BC (Class Ic beta-lactamase overproducer). It is filed as functional. The method in brief:
as §2

In series [9] the test system is Staphylococcus aureus. The series can be described thus: In vitro antibacterial activity was determined against Staphylococcus aureus 95 (Methicillin-resistant, high-level beta-lactamase producer). The format is functional. The method in brief: (§3)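 Serial 2-fold broth dilution in Mueller-Hinton broth, run by standard methodology; read-out is the minimum inhibitory concentration (MIC).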

A short description of series [10]: Toxicity was determined. The format is organism-based. As to conditions: mouse, in vivo. The method in brief: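 Acute toxicity in mice after intravenous dosing, expressed as LD50 (mg/kg iv).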
In series [11] the test system is Staphylococcus aureus. The series can be described thus: In vitro antibacterial activity was determined against Staphylococcus aureus ATCC 29213 ( inducible, low level beta-lactamase producer). It is filed as functional. The method in brief: as §1
The next series concerns Serratia marcescens. The series can be described thus: In vitro antibacterial activity was determined against Serratia marcescens 1071. It is filed as functional. The method in brief:
as §1

The subject of series [12] is Pseudomonas aeruginosa. The series can be described thus: In vitro antibacterial activity was determined against Pseudomonas aeruginosa ATCC 27853. The format is functional. The method in brief:
as §1

In series [13] the test system is Staphylococcus aureus. The series can be described thus: In vitro antibacterial activity was determined against Staphylococcus aureus 1059B ( inducible, high level beta-lactamase producer). It is filed as functional. The method in brief: as §1
A further series concerns Citrobacter freundii. The series can be described thus: In vitro antibacterial activity was determined against Citrobacter freundii BS-16. The format is functional. The method in brief: as §2
Series [14] concerns Proteus mirabilis. Nature of the series: In vitro antibacterial activity was determined against Proteus mirabilis 90. The format is functional. The method in brief:
as §2

In series [15] the test system is Staphylococcus aureus. The series can be described thus: Minimum inhibitory concentration against Staphylococcus aureus 95 (Methicillin-resistant, high-level beta-lactamase producer). The format is functional. The method in brief:
as §3

For series [16], the system named is Proteus mirabilis. The series can be described thus: Evaluated for the minimum inhibitory concentration against Proteus mirabilis 90.
Series [17] has as its system Escherichia coli. The series can be described thus: Evaluated for the minimum inhibitory concentration against Escherichia coli UB 1005. It is filed as functional. The method in brief: as §2
The next series concerns Streptococcus pneumoniae. The series can be described thus: Minimum inhibitory concentration against Streptococcus pneumoniae 6301. The format is functional. The method in brief: as §1
A further series has as its system Streptococcus pyogenes. The series can be described thus: Minimum inhibitory concentration against Streptococcus pyogenes 4. It is filed as functional. The method in brief: as §1
The test system of series [18] is Proteus vulgaris. Nature of the series: Minimum inhibitory concentration against Proteus vulgaris 1028 BC (Class Ic beta-lactamase overproducer). It is filed as functional. The method in brief: as §1
In series [19] the test system is Pseudomonas aeruginosa. Nature of the series: Evaluated for the minimum inhibitory concentration against Pseudomonas aeruginosa 18S/H (Class Id beta-lactamase overproducer). The format is functional. The method in brief:
as §2

In series [20] the test system is Pseudomonas aeruginosa. The series can be described thus: Minimum inhibitory concentration against Pseudomonas aeruginosa ATCC 27853. It is filed as functional. The method in brief: as §1
For series [21], the system named is Proteus vulgaris. The series can be described thus: Evaluated for the minimum inhibitory concentration against Proteus vulgaris 1028 BC ( Class Ic beta-lactamase overproducer. The format is functional. The method in brief:
as §2

Series [22] deals with Staphylococcus aureus. Nature of the series: Evaluated for the minimum inhibitory concentration against Staphylococcus aureus 1059B ( inducible, high level beta-lactamase producer). It is filed as functional. The method in brief:
as §3

Series [23] concerns Pseudomonas aeruginosa. The series can be described thus: Evaluated for the minimum inhibitory concentration against Pseudomonas aeruginosa 18S/H ( Class Id beta-lactamase overproducer). It is filed as functional. The method in brief:
as §2

For series [24], the system named is Enterobacter cloacae. The series can be described thus: Evaluated for the minimum inhibitory concentration against Enterobacter cloacae P99 ( Class Ia beta-lactamase overproducer). It is filed as functional. The method in brief:
as §2

Series [25] has as its system Staphylococcus aureus. The series can be described thus: Evaluated for the minimum inhibitory concentration against Staphylococcus aureus ATCC 29213 ( inducible, low level beta-lactamase producer). The format is functional. The method in brief: as §3
For series [26], the system named is Proteus vulgaris. The series can be described thus: Evaluated for the minimum inhibitory concentration against Proteus vulgaris 1028 BC (Class Ic beta-lactamase overproducer. It is filed as functional. The method in brief:
as §2

The test system of series [27] is Staphylococcus aureus. The series can be described thus: Evaluated for the minimum inhibitory concentration against Staphylococcus aureus 95 (Methicillin-resistant, high-level beta-lactamase producer). The format is functional. The method in brief:
as §3

As a reminder, the MIC is the lowest concentration found to suppress growth. Read a high MIC as weaker potency. For orientation: half-life means how long it takes for the measured level to halve. A higher half-life goes with slow decline. Usually LD50 stands for the dose at which mortality reaches 50%. A lower LD50 goes with greater toxicity. `CCn1cc(C(=O)OCC2=C(C(=O)O)N3C(=O)[C@@H](NC(=O)COc4ccccc4)C3SC2)c(=O)c2cc3c(cc21)OCO3` (stereo not given in full): the MIC came out at 16 µg/mL (≈ 26.3 µM) with Pseudomonas aeruginosa [1]; 64 µg/mL (≈ 105 µM) against Enterococcus faecalis; 32 µg/mL (≈ 52.7 µM) in the series with Escherichia coli [3]; 0.5 µg/mL (≈ 0.823 µM) in the series on Enterobacter cloacae [5]; 1 µg/mL (≈ 1.65 µM) against Escherichia coli [6]; 0.25 µg/mL (≈ 0.411 µM) against Proteus vulgaris [8]. The MIC against Staphylococcus aureus [9] was 4 µg/mL (≈ 6.58 µM); against Staphylococcus aureus [11] it was 0.25 µg/mL (≈ 0.411 µM); in the series with Serratia marcescens, 1 µg/mL (≈ 1.65 µM); in the series with Pseudomonas aeruginosa [12], above 256 µg/mL; against Staphylococcus aureus [13], 0.5 µg/mL (≈ 0.823 µM); in the series on Citrobacter freundii, 2 µg/mL (≈ 3.29 µM). For the same compound, in the series on Proteus mirabilis [14], 4 µg/mL (≈ 6.58 µM) was the least that counted as inhibitory (MIC). For the same compound, the half-life in series [2] was 11.2 h; in [4], 6 h; in series [7], 0.217 h. In [10], this compound yielded an LD50 above 500 mg/kg.
For the compound `CN1CCN(c2c(F)cc3c(=O)c(C(=O)OCC4=C(C(=O)O)N5C(=O)[C@@H](NC=O)C5SC4)cn(CCF)c3c2F)CC1` (stereo not given in full), the MIC came out at 32 µg/mL (≈ 52.5 µM) with Staphylococcus aureus [15]; 32 µg/mL (≈ 52.5 µM) in the series on Proteus mirabilis [16]; 32 µg/mL (≈ 52.5 µM) in the series with Escherichia coli [17]; 0.25 µg/mL (≈ 0.41 µM) in the series on Streptococcus pneumoniae; 0.25 µg/mL (≈ 0.41 µM) in the series with Streptococcus pyogenes; 0.5 µg/mL (≈ 0.82 µM) against Proteus vulgaris [18]. In addition, the MIC against Pseudomonas aeruginosa [19] is 64 µg/mL (≈ 105 µM); against Pseudomonas aeruginosa [20], above 128 µg/mL.
`CCn1cc(C(=O)O)c(=O)c2cc(F)c(N3CCN(C=O)CC3)cc21` [4-N-FORMYL-1-PIPERAZINYL-NORFLOXACIN]: the minimal inhibitory concentration (MIC) against Staphylococcus aureus [15] is 1 µg/mL (≈ 2.88 µM); in the series with Proteus vulgaris [21], 0.5 µg/mL (≈ 1.44 µM); in the series with Streptococcus pneumoniae, 8 µg/mL (≈ 23 µM); against Staphylococcus aureus [22] it was 1 µg/mL (≈ 2.88 µM); against Streptococcus pyogenes it was 8 µg/mL (≈ 23 µM); in the series with Pseudomonas aeruginosa [23], 2 µg/mL (≈ 5.76 µM). In addition, the MIC against Enterobacter cloacae [24] stood at 0.5 µg/mL (≈ 1.44 µM); against Staphylococcus aureus [25], 1 µg/mL (≈ 2.88 µM); with Pseudomonas aeruginosa [20] it was 16 µg/mL (≈ 46.1 µM).
On to `CN1CCN(c2c(F)cc3c(=O)c(C(=O)OCC4=C(C(=O)O)N5C(=O)[C@@H](NC(=O)/C(=N/OCC(=O)O)c6csc(N)n6)C5SC4)cn(CCF)c3c2F)CC1` (stereo not given in full), for which the MIC in the series on Streptococcus pneumoniae was 0.5 µg/mL (≈ 0.618 µM); with Streptococcus pyogenes it was 0.5 µg/mL (≈ 0.618 µM); in the series with Proteus vulgaris [26] it was 0.25 µg/mL (≈ 0.309 µM); against Pseudomonas aeruginosa [23], 4 µg/mL (≈ 4.95 µM); in the series on Pseudomonas aeruginosa [20], 32 µg/mL (≈ 39.6 µM); in the series with Staphylococcus aureus [27], 1 µg/mL (≈ 1.24 µM).
